From ChEMBL document CHEMBL1125490, “3'-Spiro nucleosides, a new class of specific human immunodeficiency virus type 1 inhibitors: synthesis and antiviral activity of [2'-5'-bis-O-(tert-butyldimethylsilyl)-beta-D-xylo- and -ribofuranose]-3'-spiro-5"-[4"-amino-1",2"-oxathiole 2",2"-dioxide] (TSAO) pyrimidine nucleosides” (J Med Chem, 1992) come the findings set out here.

Each structure is given as a SMILES string. Converted amounts (≈) assume the structure as drawn.

The subject of assay [1] is Human immunodeficiency virus 1. Kind of assay: Concentration required to inhibit HIV-1 induced cytopathicity in human MT-4 lymphocyte cells. The assay is classed as functional, organism-based. In a few lines:
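MT-4 cells at 5 × 10⁵/mL were infected with HIV-1 at 100 CCID₅₀ per mL of cell suspension, then mixed 1:1 with serial dilutions of compound. After 5 days, viable cells were counted by trypan blue staining. EC₅₀ was the concentration giving 50% protection against virus-induced loss of viable cells. Values are means of at least three to five independent experiments.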
(In general: Cytopathic effects are the visible damage that an infection or toxin causes in cultured cells.)

Assay [2] deals with MT4. Kind of assay: Concentration required to reduce human MT-4 cell viability by 50%. The format is functional. In a few lines:
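Mock-infected MT-4 cells were cultured 5 days with serial dilutions of compound, and viable cells were counted by trypan blue staining. CC₅₀ was the concentration reducing viable cell number by 50%. Values are means of at least three to five independent experiments.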

Assay [3] has as its system MT4. Description: Ratio of effective concentration to that of cytotoxic concentration against HIV-1 induced cytopathogenicity in MT-4 cells. The format is functional.
Where [4] appears, read: Human immunodeficiency virus 1, Lymphocyte, read-out: EC50.
[5] abbreviates: Homo sapiens, MT4, read-out: CC50.

For orientation: EC50 means the concentration needed to bring the measured effect to its halfway point. For orientation: CC50 means the concentration at which the toxic effect on the cells reaches its halfway point. Turning to `CC(C)=CCN1Cc2cccc3[nH]c(=S)n(c23)C[C@@H]1C`, the concentration for a half-maximal effect (EC50) in assay [1] (setting [4]) was 0.021 µg/mL (≈ 0.0731 µM). The CC50 in assay [2] (setting [5]) was greater than 20 µg/mL. Besides, the Selectivity index in assay [3] is recorded as greater than 952.

With `NC1=CS(=O)(=O)O[C@]12[C@@H](CO)O[C@@H](n1ccc(=O)[nH]c1=O)[C@@H]2O`, in assay [1] (setting [4]), the EC50 is greater than 80 µg/mL. In assay [2] (setting [5]), the CC50 was determined as 320 µg/mL (≈ 921 µM). Moreover, the Selectivity index in assay [3] was less than 4.

Turning to `CC(=O)Nc1ccn([C@@H]2O[C@H](CO[Si](C)(C)C(C)(C)C)[C@]3(OS(=O)(=O)C=C3N)[C@H]2O[Si](C)(C)C(C)(C)C)c(=O)n1`, the EC50 in assay [1] (setting [4]) was greater than 4 µg/mL. The CC50 in assay [2] (setting [5]) turned out to be 7.1 µg/mL (≈ 11.5 µM). For the same molecule, the Selectivity index in assay [3] is recorded as less than 1.8.

The molecule `CC(C)(C)[Si](C)(C)OC[C@H]1O[C@@H](n2ccc(=O)[nH]c2=O)[C@H](O[Si](C)(C)C(C)(C)C)C12OS(=O)(=O)C=C2N` (stereo in doubt; 11b) showed an EC50 in assay [1] (lymphocyte) greater than 1.6 µg/mL. This molecule returned a CC50 in assay [2] of 3.1 µg/mL (≈ 5.38 µM). Moreover, in assay [3], the Selectivity index is less than 2.

In the case of `Cc1cn([C@@H]2O[C@H](CO[Si](C)(C)C(C)(C)C)[C@]3(OS(=O)(=O)C=C3N)[C@H]2O[Si](C)(C)C(C)(C)C)c(=O)[nH]c1=O`, the EC50 in assay [1] (setting [4]) was greater than 4 µg/mL. Besides, in assay [2] (setting [5]), the 50% cytotoxic concentration (CC50) amounted to 18 µg/mL (≈ 30.5 µM). For the same molecule, in assay [3], the Selectivity index was less than 4.5.

In the case of `CC(C)(C)[Si](C)(C)OC[C@H]1O[C@@H](n2ccc(=O)[nH]c2=O)[C@H](O[Si](C)(C)C(C)(C)C)C12OS(=O)(=O)C=C2N` (stereo in doubt; 12b), the EC50 in assay [1] (lymphocyte) worked out at 0.114 µg/mL (≈ 0.198 µM). Also, the cytotoxic concentration (CC50) in assay [2] amounted to 8.3 µg/mL (≈ 14.4 µM). In addition, in assay [3], the Selectivity index is 73.

For `Cc1cn([C@@H]2O[C@H](CO)[C@]3(OS(=O)(=O)C=C3N)[C@H]2O)c(=O)[nH]c1=O`, in assay [1] (setting [4]), the EC50 was greater than 500 µg/mL. The CC50 in assay [2] (setting [5]) was greater than 500 µg/mL. Further, the Selectivity index in assay [3] is less than 1.

As for `Cc1c(Sc2ccccc2)n(COCCO)c(=O)[nH]c1=O` [HEPT], the EC50 in assay [1] (setting [4]) amounted to 5.5 µg/mL (≈ 17.8 µM). Further, the CC50 in assay [2] (setting [5]) was greater than 200 µg/mL. In addition, the Selectivity index in assay [3] is listed as greater than 36.

`CC(=O)Nc1ccn([C@@H]2O[C@H](CO[Si](C)(C)C(C)(C)C)[C@@]3(OS(=O)(=O)C=C3N)[C@H]2O[Si](C)(C)C(C)(C)C)c(=O)n1`: in assay [1] (setting [4]), the EC50 was 0.097 µg/mL (≈ 0.157 µM). Moreover, the CC50 in assay [2] (setting [5]) is 7.5 µg/mL (≈ 12.2 µM). Moreover, in assay [3], the Selectivity index is given as 77.

As for `Cc1cn([C@@H]2O[C@H](CO[Si](C)(C)C(C)(C)C)[C@@]3(OS(=O)(=O)C=C3N)[C@H]2O[Si](C)(C)C(C)(C)C)c(=O)[nH]c1=O`, in assay [1] (setting [4]), the EC50 amounted to 0.034 µg/mL (≈ 0.0576 µM). The CC50 in assay [2] (setting [5]) worked out at 7.7 µg/mL (≈ 13.1 µM).

Take `Cc1cn([C@H]2C[C@]3(OS(=O)(=O)C=C3N)[C@@H](CO[Si](C)(C)C(C)(C)C)O2)c(=O)[nH]c1=O`: in assay [1] (setting [4]), the EC50 is greater than 0.8 µg/mL. The CC50 in assay [2] (setting [5]) turned out to be 1.5 µg/mL (≈ 3.26 µM). Moreover, in assay [3], the Selectivity index is given as less than 1.9.

As to `Cc1cn([C@@H]2O[C@H](CO[Si](C)(C)C(C)(C)C)[C@@]3(OS(=O)(=O)C=C3N)[C@H]2O)c(=O)[nH]c1=O`, in assay [1] (setting [4]), the EC50 is greater than 20 µg/mL. The CC50 in assay [2] (setting [5]) was determined as 45 µg/mL (≈ 94.6 µM). The Selectivity index in assay [3] is less than 2.2.

For the molecule `CC(C)(C)[Si](C)(C)O[C@H]1[C@H](n2ccc(=O)[nH]c2=O)O[C@H](CO)[C@]12OS(=O)(=O)C=C2N`, in assay [1] (setting [4]), the EC50 is greater than 100 µg/mL. For the same molecule, in assay [2] (setting [5]), the 50% cytotoxic concentration (CC50) was determined as 221 µg/mL (≈ 479 µM). Also, in assay [3], the Selectivity index was less than 2.

`Cc1ccnc2c1NC(=O)c1cccnc1N2C1CC1` [NEVIRAPINE]: in assay [1] (setting [4]), the EC50 was 0.038 µg/mL (≈ 0.143 µM). The CC50 in assay [2] (setting [5]) is greater than 20 µg/mL. Moreover, in assay [3], the Selectivity index is greater than 526.

`Cc1cn([C@@H]2O[C@H](CO)[C@@]3(OS(=O)(=O)C=C3N)[C@H]2O)c(=O)[nH]c1=O`: the EC50 in assay [1] (setting [4]) was greater than 100 µg/mL. In assay [2] (setting [5]), the CC50 is greater than 100 µg/mL.

For `Cc1cn([C@@H]2O[C@H](CO)[C@@]3(OS(=O)(=O)C=C3N)[C@H]2O[Si](C)(C)C(C)(C)C)c(=O)[nH]c1=O`, in assay [1] (setting [4]), the concentration giving a half-maximal response (EC50) was greater than 40 µg/mL. Besides, in assay [2] (setting [5]), the CC50 is 106 µg/mL (≈ 223 µM). Besides, the Selectivity index in assay [3] was less than 2.6.

For `Cc1cn([C@@H]2O[C@H](CO[Si](C)(C)C(C)(C)C)[C@@](C#N)(OS(C)(=O)=O)[C@H]2O[Si](C)(C)C(C)(C)C)c(=O)[nH]c1=O`, in assay [1] (setting [4]), the EC50 is greater than 1.6 µg/mL. Moreover, in assay [2] (setting [5]), the 50% cytotoxic concentration (CC50) amounted to 4.3 µg/mL (≈ 7.29 µM). The Selectivity index in assay [3] is listed as less than 2.7.
